The source made the active and inactive calls. No cut-off for these calls is given here.
How the values were obtained:
[1] = Irreversible inhibition of recombinant Streptococcus pyogenes sortase A deltaN81 expressed in Escherichia coli BL21(DE3) cells using Abz-LPATG-Dnp as substrate preincubated for 10 mins followed by substrate addition and measured every 1 min for 15 mins by FRET-based assay
[2] = test system: Sortase A (Staphylococcus aureus), Q9S446 [UNDEFINED MUTATION]; assay: (§1) Irreversible inhibition of recombinant Staphylococcus aureus sortase A deltaN24 expressed in Escherichia coli BL21(DE3) cells using Abz-LPATG-Dnp as substrate assessed as maximum inactivation rate constant preincubated for 60 mins followed by substrate addition and measured every 1 min for 15 mins by fluorescence intensity based assay; settings: time 75.0 min
How it was run: (§2)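 Variable inhibitor concentrations incubated with SaSrtAΔN24 or SpSrtAΔN81 for different times, followed by FRET enzyme kinetics with Abz-LPATG-Dnp. kobs fitted as kinact × [I]/(KI + [I]) to give kinact and KI.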

[3] = Selectivity ratio of Kinact for irreversible inhibition of recombinant Staphylococcus aureus sortase A deltaN24 expressed in Escherichia coli BL21(DE3) cells to Kinact for irreversible inhibition of recombinant Streptococcus pyogenes sortase A deltaN81 expressed in Escherichia coli BL21(DE3) cells
Sortase A [4] = target: T1, Sortase A (Staphylococcus aureus, UniProt Q9S446); assay: Irreversible inhibition of recombinant Staphylococcus aureus sortase A deltaN24 expressed in Escherichia coli BL21(DE3) cells using Abz-LPATG-Dnp as substrate preincubated for 40 mins followed by substrate addition and measured every 1 min for 15 mins by FRET-based assay
How it was run: (§3)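 SaSrtAΔN24 preincubated with compound for 10, 20, 40 or 60 min before FRET IC50 determination with Abz-LPATG-Dnp in Tris pH 7.5, NaCl, CaCl2 buffer.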

[5] = test system: Sortase A (Staphylococcus aureus), Q9S446 [UNDEFINED MUTATION]; assay: as §1, with “[…]” for “maximum inactivation rate constant”; settings: time 75.0 min; how it was run: as §2
Staphylococcus aureus [6] = assay: Anti-infectivity against methicillin-resistant Staphylococcus aureus USA300 infected in Galleria mellonella larvae assessed as survival at 12.5 mg/kg and measured after 120 hrs; type: functional, organism-based
How it was run: (§4)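 G. mellonella larvae (2-2.5 cm, creamy), starved 24 h at room temperature. S. aureus grown in TSB to A600 1.0, washed and resuspended in PBS, premixed with compound in vehicle (5% DMSO, 20% PEG300, 75% PBS with 6.6% solutol HS-15). Injected into last proleg at about 1 × 10^6 CFU/larva (Newman) or 1 × 10^7 CFU/larva (USA300). Groups of 15 kept at 37 °C, survival recorded 120 h, Mantel–Cox test.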

Sortase A [7] = target: T1, Sortase A; assay: Irreversible inhibition of recombinant Staphylococcus aureus sortase A deltaN24 expressed in Escherichia coli BL21(DE3) cells using Abz-LPATG-Dnp as substrate preincubated for 10 mins followed by substrate addition and measured every 1 min for 15 mins by FRET-based assay; how it was run: as §3
Staphylococcus aureus [8] = assay: Antibiofilm activity against methicillin-resistant Staphylococcus aureus USA300 assessed as reduction in biofilm biomass at 25 to 200 uM incubated for 18 hrs by crystal violet staining based microplate reader analysis; type: functional, organism-based; settings: dose 25-200 µM
How it was run: (§5)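 S. aureus overnight culture diluted 1:1000 in TSB with inhibitor, grown static at 37 °C for 18 h. Wells rinsed with PBS, fixed with methanol 10 min, stained with 0.1% crystal violet 15 min. Stain dissolved in 33% acetic acid and A600 read. Three independent experiments, mean ± SEM.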

[9] = Toxicity in Galleria mellonella larvae assessed as survivability measured after 120 hrs
How it was run: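 G. mellonella larvae (2-2.5 cm, creamy), starved 24 h, injected with 10 µL compound in vehicle (5% DMSO, 20% PEG300, 75% PBS with 6.6% solutol HS-15). Kept at 37 °C; survival and appearance recorded over 120 h with photography. Three independent experiments.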

Staphylococcus aureus [10] = assay: Anti-infectivity against Staphylococcus aureus Newman infected in Galleria mellonella larvae assessed as survival rate at 25 mg/kg and measured after 120 hrs; type: functional; how it was run: as §4
[11] = test system: Sortase A (Staphylococcus aureus), Q9S446 [UNDEFINED MUTATION]; assay: Irreversible inhibition of recombinant Staphylococcus aureus sortase A deltaN24 expressed in Escherichia coli BL21(DE3) cells using Abz-LPATG-Dnp as substrate assessed as increase in Km preincubated for 60 mins followed by substrate addition and measured every 1 min for 15 mins by FRET-based assay; settings: time 75.0 min
How it was run: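 SrtA (5 µM) incubated 1 h at room temperature with compound or DMSO, then inhibitor removed by centrifugal filtration. Aliquots taken before and after filtration were assayed with Abz-LPATG-Dnp (0.78–200 µM for Sa enzyme, 0.2–50 µM for Sp enzyme) at ex 309/em 420 nm for 15 min. Km fitted; MTSET as control; triplicates, run in duplicate.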

Staphylococcus aureus [12] = assay: Antibacterial activity against Staphylococcus aureus Newman assessed as inhibition of bacterial growth incubated for 16 to 18 hrs; type: functional; settings: time 16-18 hrs
How it was run: (§6)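 Broth microdilution: S. aureus in TSB, E. coli in LB. Overnight cultures diluted 1:1000, grown at 37 °C to A600 0.6, then diluted 1:400 into two-fold compound dilutions. Incubated 16–18 h at 37 °C without shaking. MIC taken as the lowest concentration with no visible growth. Two independent experiments.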

Sortase A [13] = target: T1, Sortase A; assay: Inhibition of recombinant Staphylococcus aureus sortase A deltaN24 transpeptidation expressed in Escherichia coli BL21 (DE3) cells using Abz-LPATG-Dnp as substrate preincubated for 20 mins followed by substrate addition and measured every 1 min for 15 mins by FRET assay
How it was run: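 His-tagged enzyme purified by Ni-NTA and gel filtration. 1 µM SrtA preincubated with compound (0.05–50 µM) for 20 min at room temperature in 50 mM Tris-HCl pH 7.5, 150 mM NaCl, 5 mM CaCl2. Reaction started with 10 µM Abz-LPATG-Dnp, read at ex 309/em 420 nm. IC50 from a sigmoidal dose–response fit; triplicates, two experiments.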

Sortase A [14] = target: T1, Sortase A; assay: Irreversible inhibition of recombinant Staphylococcus aureus sortase A deltaN24 expressed in Escherichia coli BL21(DE3) cells using Abz-LPATG-Dnp as substrate preincubated for 20 mins followed by substrate addition and measured every 1 min for 15 mins by FRET-based assay; how it was run: as §3
Staphylococcus aureus [15] = assay: Antibiofilm activity against wild type Staphylococcus aureus Newman assessed as reduction in biofilm biomass at 25 to 200 uM incubated for 18 hrs by crystal violet staining based microplate reader analysis; type: functional, organism-based; settings: dose 25-200 µM; how it was run: as §5
Sortase A [16] = target: T1, Sortase A; assay: Irreversible inhibition of recombinant Staphylococcus aureus sortase A deltaN24 expressed in Escherichia coli BL21(DE3) cells using Abz-LPATG-Dnp as substrate preincubated for 60 mins followed by substrate addition and measured every 1 min for 15 mins by FRET-based assay; how it was run: as §3
Staphylococcus aureus [17] = assay: Anti-virulence activity against Staphylococcus aureus Newman assessed as decrease in SpA display on cell envelope at 25 to 200 uM by Western blot analysis; type: functional, organism-based; settings: dose 25-200 µM
How it was run: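 S. aureus overnight culture diluted 1:1000 in TSB and grown with inhibitor until A600 3.0. Washed cells treated with 10 µg mL-1 lysostaphin in PBS for 15 min at 37 °C. Supernatant (cell-wall anchored proteins) run on SDS-PAGE and immunoblotted for SpA, with ClpP as loading control. Three independent experiments.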

Staphylococcus aureus [18] = assay: Antibacterial activity against Staphylococcus aureus USA300 assessed as inhibition of bacterial growth incubated for 16 to 18 hrs; type: functional; settings: time 16-18 hrs; how it was run: as §6

## COc1ccc(/C=C/C=C2C(=O)NC(=O)NC2=O)cc1
[1]
  IC50: 3700 nM
[2]
  Kinact: 0.185 min⁻¹
[3]
  Ratio: 4
Sortase A [4]
  IC50: 400 nM
[5]
  Ratio: 0.075 µM⁻¹ min⁻¹
Staphylococcus aureus [6]
  Activity: Active
Sortase A [7]
  IC50: 1100 nM
Staphylococcus aureus [8]
  Activity: Active
[9]
  Activity: Non-Toxic
Staphylococcus aureus [10]
  Activity: 46.7%
[11]
  inhibition: Active
Staphylococcus aureus [12]
  MIC: > 512 µg/mL
Sortase A [13]
  IC50: 370 nM
Sortase A [14]
  IC50: 500 nM
Staphylococcus aureus [15]
  Activity: Active
Sortase A [16]
  IC50: 300 nM
Staphylococcus aureus [17]
  Activity: Active
Staphylococcus aureus [18]
  MIC: > 512 µg/mL

Reference: ChEMBL document CHEMBL5107962, “Covalent sortase A inhibitor ML346 prevents Staphylococcus aureus infection of Galleria mellonella” (RSC Med Chem, 2022)
